Reference: PMC6957252 (Bioorganic & medicinal chemistry, 2016)
Each block holds one compound with its values, some of them ahead of it.

Key:
[1] = molecular target: human TRPV1 heterologously expressed in Chinese hamster ovary (CHO) cells (Homo sapiens, UniProt Q8NER1); format: cell-based
In short: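 45Ca2+ uptake in CHO cells heterologously expressing human TRPV1. […] Ki is calculated to account for competition between capsaicin and antagonist. In agonist mode, 300 nM capsaicin (saturating) defines maximal response, and absence or weakness of uptake is scored as no or weak effect. Values are mean ± SEM of at least three experiments.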

[2] = molecular target: human TRPV1 (Homo sapiens, UniProt Q8NER1); experiment: binding competition assay with [3H]RTX; conditions: ratio of Ki versus 1S
In short: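 Competition binding of [3H]RTX to human TRPV1 heterologously expressed in CHO cells. Binding affinity reported as Ki. Values are mean ± SEM of at least three experiments.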

[3] = in vivo; cited from earlier work
[4] = neuropathic pain model; cited from earlier work

Sequence of human TRPV1 heterologously expressed in Chinese hamster ovary (CHO) cells (Q8NER1 whole entry): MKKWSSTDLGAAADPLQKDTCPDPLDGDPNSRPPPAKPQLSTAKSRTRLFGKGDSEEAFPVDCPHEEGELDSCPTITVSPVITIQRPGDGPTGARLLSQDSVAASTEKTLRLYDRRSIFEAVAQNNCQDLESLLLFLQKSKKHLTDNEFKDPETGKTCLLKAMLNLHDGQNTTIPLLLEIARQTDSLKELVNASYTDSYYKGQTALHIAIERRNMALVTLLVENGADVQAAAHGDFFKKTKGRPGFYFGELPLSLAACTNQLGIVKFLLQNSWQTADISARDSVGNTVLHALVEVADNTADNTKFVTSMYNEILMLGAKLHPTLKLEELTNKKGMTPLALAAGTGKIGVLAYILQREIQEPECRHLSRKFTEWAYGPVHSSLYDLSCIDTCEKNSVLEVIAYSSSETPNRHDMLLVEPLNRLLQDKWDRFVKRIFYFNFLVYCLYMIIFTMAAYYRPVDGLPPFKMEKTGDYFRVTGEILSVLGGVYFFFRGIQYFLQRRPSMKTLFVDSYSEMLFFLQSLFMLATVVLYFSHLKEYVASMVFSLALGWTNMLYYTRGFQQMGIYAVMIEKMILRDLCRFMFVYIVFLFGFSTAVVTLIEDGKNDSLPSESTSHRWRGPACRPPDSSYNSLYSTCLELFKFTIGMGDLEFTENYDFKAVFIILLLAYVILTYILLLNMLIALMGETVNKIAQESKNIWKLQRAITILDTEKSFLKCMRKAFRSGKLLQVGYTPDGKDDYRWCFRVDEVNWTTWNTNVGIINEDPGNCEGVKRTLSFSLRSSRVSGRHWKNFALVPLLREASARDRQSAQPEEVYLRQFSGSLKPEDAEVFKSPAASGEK
Sequence of human TRPV1 (Q8NER1 whole entry): as above

SMILES: CC(C(=O)NCc1ccc(C(F)(F)F)nc1NS(=O)(=O)c1ccccc1)c1ccc(NS(C)(=O)=O)c(F)c1 (stereo not shown) [Compound 6, 2-(3-Fluoro-4-(methylsulfonamido)phenyl)-N-((2-(phenylsulfonamido)-6-(triflu-oromethyl)pyridin-3-yl)methyl)propanamide]
activity on hTRPV1 (in words) ([1]; binding affinity and antagonism, Table 1 series): little activity

SMILES: C[C@H](C(=O)NCc1ccc(C(F)(F)F)nc1N(Cc1ccccc1)S(=O)(=O)c1ccccc1)c1ccc(NS(C)(=O)=O)c(F)c1 [Compound 12S, (S)-N-((2-(N-Benzylphenylsulfonamido)-6-(trifluoromethyl)pyridin-3-yl)methyl)-2-(3-fluoro-4-(methylsulfonamido)phenyl)propanamide]
fold increase in binding affinity compared to 1S [2]: 5 fold
fold decrease in antagonism compared to 1S ([1]; ratio of Ki(ant) versus 1S): 1.5 fold

SMILES: CC1CCN(c2nc(C(F)(F)F)ccc2CNC(=O)C(C)c2ccc(NS(C)(=O)=O)c(F)c2)CC1 (stereo not shown) [Compound 1]
effect on capsaicin-induced hypothermia [3]: blocked capsaicin-induced hypothermia
antiallodynic activity [4]: potent antiallodynic activity

More lines, now with the values ahead:

fold more potent antagonism than 12 ([1]; ratio of Ki(ant) versus 12): ca. 3 fold
SMILES: COc1ccc(CN(c2nc(C(F)(F)F)ccc2CNC(=O)C(C)c2ccc(NS(C)(=O)=O)c(F)c2)S(=O)(=O)c2ccccc2)cc1 (stereo not shown) [Compound 19, 2-(3-Fluoro-4-(methylsulfonamido)phenyl)-N-((2-(N-(4-methoxybenzyl)phenyl-sulfonamido)-6-(trifluoromethyl)pyridin-3-yl)methyl)propanamide]

fold reduction in antagonism compared to lead compound 1 ([1]; ratio of Ki(ant) versus compound 1): 2.5 fold
SMILES: CC(C(=O)NCc1ccc(C(F)(F)F)nc1N(Cc1ccccc1)S(=O)(=O)c1ccccc1)c1ccc(NS(C)(=O)=O)c(F)c1 (stereo not shown) [Compound 12, N-((2-(N-Benzylphenylsulfonamido)-6-(trifluoromethyl)pyridin-3-yl)methyl)-2-(3-fluoro-4-(methylsulfonamido)phenyl)propanamide]
